Assay outcomes: PubChem BioAssay, Johns Hopkins Ion Channel Center
Kir21 inh = inhibitors of mouse Kir2.1 inward-rectifier potassium channel | AID 1672 | actives 0.85% (n = 310,000) | P35561 | HEK293-Kir2.1, FluxOR thallium flux fluorescence; hits give low values | B-score at 10 µM;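 active means fluorescence ratio B-score at or below minus 3 SD of library scores, with starting-brightness B-score within 2 SD, cut at about -4.2 in these data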;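 further: channel flux triggered by added potassium and thallium sulfate stimulus; B-score of peak minus minimum fluorescence over baseline after thallium stimulus; more negative B-score means stronger Kir2.1 block with less thallium influx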
Target sequence (P35561 whole entry, looked up): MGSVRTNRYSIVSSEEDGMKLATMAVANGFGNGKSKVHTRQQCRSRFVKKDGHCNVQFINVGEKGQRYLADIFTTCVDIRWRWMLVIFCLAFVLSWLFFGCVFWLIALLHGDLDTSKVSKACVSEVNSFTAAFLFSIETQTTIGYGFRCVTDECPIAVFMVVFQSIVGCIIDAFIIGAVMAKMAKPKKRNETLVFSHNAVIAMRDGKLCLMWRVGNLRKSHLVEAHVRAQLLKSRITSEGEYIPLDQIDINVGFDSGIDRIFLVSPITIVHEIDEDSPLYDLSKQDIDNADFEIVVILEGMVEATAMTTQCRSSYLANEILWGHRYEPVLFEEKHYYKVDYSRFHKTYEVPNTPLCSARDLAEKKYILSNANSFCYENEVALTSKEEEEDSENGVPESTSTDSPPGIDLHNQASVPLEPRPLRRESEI
TRPC6 act = activators of mouse TRPC6 channel | AID 2550 | B-score at 10 µM | HEK293-TRPC6 membrane potential dye fluorescence; hits give high values | Q61143 | actives 0.13% (n = 310,000);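 active means B-score of the integrated fluorescence ratio above library mean plus 3 SD, and starting fluorescence ratio within library mean plus 5 SD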;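 further: higher score means more depolarization so channel activation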
TRPC4 agonist = TRPC4 (mouse) channel activation. Q9QUQ5. HEK293 TRPC4beta/mu-opioid, Fluo4 calcium fluorescence; hits give high values. B-score at 10 µM. actives 0.49% (n = 310,000). AID 2237;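 active means B-score above 5 SD of library B-scores, and initial fluorescence ratio not above library mean plus 5 SD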;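 further: positive B-score marks a calcium rise read as TRPC4 activation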
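Assay system: HEK293 cells stably co-expressing mouse TRPC4beta and mu-opioid receptor / Timing: Fluo4 dye loading 45 min at room temperature, 110 s recording / Signal: Fluo4 calcium-sensitive dye fluorescence, kinetic, 1 Hz baseline / Read-out: integrated baseline-normalised fluorescence ratio, converted to per-well B score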
TRPC4 block = blocks the mouse TRPC4 cation channel | Q9QUQ5 | HEK293 TRPC4beta/mu-opioid, DAMGO-evoked Fluo4 calcium flux; hits give low values | B-score at 10 µM | actives 0.39% (n = 300,000);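 active means B-score over 3 SD under the library average, no early fluorescence shift, positive overall ratio signal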
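System: stable TRPC4beta/mu-opioid receptor HEK293 cells; Dosing: single-point compound dosing; Measured by: Fluo4 Ca2+ flux fluorescence; Read-out basis: per-well B score of integrated baseline-normalized Fluo4 ratio.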
TRPC4 potent = allosteric potentiators of mouse TRPC4 channel | HEK293 TRPC4beta/mu-opioid, DAMGO EC20, Fluo-4 Ca2+ flux; hits give high values | B-score at 10 µM | actives 0.42% (n = 310,000);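 active means B-score of calcium response area above 5 SD of library B-scores, with initial fluorescence ratio within 5 SD of library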;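 further: B-score of integrated fluorescence ratio over time as area under calcium response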
TRPC6 inhibitor = inhibitors of mouse TRPC6 channel. B-score at 10 µM. actives 1.1% (n = 310,000). HEK293-TRPC6, membrane potential dye, ACh-evoked depolarization; hits give low values. Q61143. AID 2553;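 active means B-score under library mean minus 3 SD, initial fluorescence not abnormally high, positive integrated signal ratio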;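 further: B-score derived from integrated fluorescence ratio over the kinetic read; more negative B-score means stronger inhibition of depolarization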
TRPC4 spec 2 = second check of whether TRPC6 inhibitors also affect mouse TRPC4 | inhibition, % at 10 µM | shares compounds with TRPC6 inhibitor | actives 42% (n = 920) | HEK293 TRPC4/MOR, membrane potential dye fluorescence; channel activated by saturating DAMGO dose;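 active means compounds whose fluorescence signal differed from control wells by over 3 SD, either direction, in both duplicate plates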
TRPC4 spec = tests whether TRPC6 inhibitors also affect mouse TRPC4; shares compounds with TRPC6 inhibitor; HEK293 TRPC4/mu-opioid, membrane potential fluorescence; activity change, negative = inhibition, % at 10 µM; actives 61% (n = 920); AID 2777;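 active means rise or fall in signal beyond 3 SD of buffer-only wells in both replicate plates, either sign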;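 further: integrated kinetic ratio of fluorescence range over baseline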
HEK293 MPD ctr 2-1 = second check of TRPC6 inhibitor effects in parental HEK293 cells. shares compounds with TRPC6 inhibitor. parental HEK293 membrane potential dye fluorescence; maximal acetylcholine challenge after compound addition. signal change vs control, % at 10 µM. actives 31% (n = 920). AID 2779;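 active means membrane potential signal moving either way by over 3 SD of the maximum-effect control, in both duplicate plates, meaning non-specific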
HEK293 MPD ctr-1 = counter-screen for TRPC6 inhibitors: effect in parental HEK293 cells. shares compounds with TRPC6 inhibitor. parental HEK293 membrane potential dye fluorescence. membrane potential signal change, % at 10 µM. actives 60% (n = 920);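 active means membrane potential signal shifting up or down by more than 3 SD of buffer-only wells, on both duplicate plates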
HEK293 MPD ctr-2 = checks TRPC6 modulator effects in parental HEK293 cells; actives 51% (n = 2,400); membrane potential signal change, % at 10 µM; shares compounds with TRPC6 inhibitor; AID 488924; membrane potential dye fluorescence;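 active means membrane potential signal moves up or down beyond 5 SD from buffer-only wells, on both duplicate plates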
HEK293 MPD ctr 2-2 = parental HEK293 nonspecific activity of TRPC6 modulators, second screen; inhibition, % at 10 µM; shares compounds with TRPC6 inhibitor; actives 14% (n = 2,400); AID 488926; membrane potential dye fluorescence; after compound, maximal acetylcholine stimulation;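 active means membrane potential signal drops by more than 5 SD from the mean control signal, in both duplicate plates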;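 further: plate controls were acetylcholine ECmax control wells for no effect and buffer only wells for full effect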
TRPC4 ctr mod = selectivity of TRPC6 modulators against mouse TRPC4 | percent change from control (negative = decrease, positive = increase), % at 10 µM | HEK293 TRPC4/mu-opioid, membrane potential fluorescence | actives 69% (n = 2,400) | shares compounds with TRPC6 inhibitor | AID 488927;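 active means membrane potential signal moved up or down beyond 5 SD of buffer control wells, in both duplicate plates, actives on both sides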;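 further: plate controls were assay buffer wells for no effect and DAMGO maximal-effect wells for full effect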
TRPC4/MOR inh 2 = mouse TRPC4 off-target activity of TRPC6 modulators, second screen. shares compounds with TRPC6 inhibitor. HEK293 TRPC4/mu-opioid, membrane potential dye fluorescence; stimulated with maximal-effect DAMGO. inhibition, % at 10 µM. actives 55% (n = 2,400). AID 488928;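 active means drop in membrane potential signal beyond 5 SD of the control wells in both duplicate plates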;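 further: TRPC4 counter screen for TRPC6 hits run under conditions tuned for TRPC6 not TRPC4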
TRPC6 block conf = mouse TRPC6 inhibitor confirmation | shares compounds with TRPC6 inhibitor | inhibition, % at 10 µM | actives 43% (n = 3,300) | HEK293-TRPC6, membrane potential dye, ACh-evoked depolarization;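 active means fluorescence ratio falls more than 5 SD below the full-stimulation control mean, in both duplicate runs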;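 further: integrated fluorescence ratio of peak minus minimum over baseline after agonist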
TRPC6 act conf = confirmation of mouse TRPC6 activators; shares compounds with TRPC6 inhibitor; HEK293-TRPC6 membrane potential dye fluorescence, FDSS; activation, % at 10 µM; actives 11% (n = 2,800);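 active means ratio signal rise beyond 5 SD above unstimulated control wells' mean, seen in both duplicate runs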;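 further: plate controls were buffer EC0 wells for no effect and acetylcholine ECmax response for full effect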
Starred values were filed as active, the others as inactive; i = inactive; . = no result given; + = active, no number. Only some compounds are listed: those with a hit (about 3% of all), similar ones and a draw of the others.

SMILES	Kir21 inh	TRPC6 act	TRPC4 agonist	TRPC4 block	TRPC4 potent	TRPC6 inhibitor	HEK293 MPD ctr-2	HEK293 MPD ctr 2-2	TRPC4 ctr mod	TRPC4/MOR inh 2	TRPC6 block conf	TRPC6 act conf	others
COc1ccc(C(=O)N/C(=C\c2cn(C)c3ccccc23)C(=O)OCCN(C)C)cc1	-0.87	i	i	i	i	-6.08*	i	i	i	53.0%*	45.0%*	i
CC1COC(Cn2c3ccccc3c3ccccc32)O1 (stereo not drawn)	-0.01	i	i	i	i	i	.	.	.	.	.	.
Cc1ccccc1Nc1c(-c2cccnc2)nc2ccc(Br)cn12	2.55	i	i	i	i	i	.	.	.	.	.	.
COc1ccc(-c2noc(N3CCCC(C(=O)Nc4ccc(F)cc4F)C3)n2)cc1 (stereo not drawn)	2.51	i	i	i	i	i	.	.	.	.	.	.
CCOC(=O)CN1C(=O)C(=O)N(Cc2c(Cl)cccc2Cl)C1=O	-0.96	i	i	i	i	-5.57*	i	i	i	i	i	i
CNc1nc(NCc2ccccc2)c2ccccc2n1	-5.4*	i	i	-6*	i	-5.27*	-110.5%*	i	-26.0%*	78.5%*	53.5%*	i
CCOC(=O)c1c(S(=O)(=O)NCC(=O)NCc2ccccc2Cl)c(C)n(C)c1C	-0.24	i	i	i	i	i	.	.	.	.	.	.
O=C(OCC(O)COc1ccccc1)c1ccc([N+](=O)[O-])cc1 (stereo not drawn)	1.07	i	i	i	i	i	.	.	.	.	.	.
c1csc(COc2ccccc2CNC2CCCCC2)c1	-4.22*	13.1*	i	-10*	i	-10.5*	513.5%*	120.5%*	109.0%*	90.0%*	111.0%*	163.0%*
COc1ccc(-n2cc(CNC3CCC(O)CC3)c(-c3cccc(F)c3)n2)cc1 (stereo not drawn)	0.07	i	i	i	i	-8.29*	.	.	.	.	i	i	TRPC4 spec 2=i;TRPC4 spec=i;HEK293 MPD ctr 2-1=i;HEK293 MPD ctr-1=i
Cc1ccc2nc(SCC(=O)Nc3cc(C)on3)nc(=O)n2c1	-0.05	i	i	i	i	i	.	.	.	.	.	.
COc1cc2c(cc1OC)-c1cc3ccc4c(c3c[n+]1CC2)OCO4	-4.31	i	i	i	i	-7.36*	i	91.0%*	-193.5%*	37.0%*	46.5%*	i
CC(C)c1ccc2c(c1)CCC1C(C)(CN)CCCC21C (stereo not drawn)	-6.14*	i	i	i	i	-6.42*	-81.5%*	i	-11.5%*	81.0%*	58.5%*	i
CC(C)[N+](C)(C)CC#CC(O)(c1ccccc1)c1ccccc1	-1.13	i	i	i	i	-9.15*	.	.	.	.	85.1%*	i	TRPC4 spec 2=i;TRPC4 spec=i;HEK293 MPD ctr 2-1=25.0%*;HEK293 MPD ctr-1=i
O=C(NCCOc1nc(N2CCCCC2)nc(N2CCCCC2)n1)Nc1ccccc1	2.17	i	i	i	i	i	.	.	.	.	.	.
N=c1c(C(=O)NCCN2CCOCC2)cc2c(=O)n3ccccc3nc2n1Cc1ccc(F)cc1	0.94	i	i	i	i	-7.74*	-74.5%*	90.5%*	-17.0%*	45.0%*	56.0%*	i
CC1CCN(CC(O)CN2c3ccccc3Sc3ccccc32)CC1 (stereo not drawn)	-2.41	i	i	i	i	-6.67*	.	.	.	.	i	i	TRPC4 spec 2=65.5%*;TRPC4 spec=1.4%*;HEK293 MPD ctr 2-1=i;HEK293 MPD ctr-1=i
CC(C)(C)n1nnnc1C(c1ccc2ncccc2c1)N1CCC(O)CC1 (stereo not drawn)	0.56	i	i	i	i	i	.	.	.	.	.	.
CCN1CC2=C(OC(N)=C(C#N)C2c2ccccc2)/C(=C\c2ccccc2)C1 (stereo not drawn)	0.01	i	i	i	i	i	.	.	.	.	.	.
CC(C)NC(=O)c1cnc(Sc2ncc(C(F)(F)F)cc2Cl)n1C	-1.25	i	i	i	i	-5.71*	i	i	i	i	i	i
Cc1ccc2nc(-c3cccc(N)c3)oc2c1	0.16	i	i	i	i	-5.47*	i	i	i	i	i	i
CCN(CC)c1cc(C)c2cc(NC(=O)CNC(C)=O)ccc2n1	0.52	i	i	i	i	-5.65*	-161.0%*	59.0%*	-27.5%*	38.0%*	i	i
O=C(OCC(=O)N1CCCCC1)c1cc(NS(=O)(=O)c2ccc(Cl)c([N+](=O)[O-])c2)ccc1O	-1.3	i	i	i	i	i	.	.	.	.	.	.
CNC(=O)N(O)C1N(/N=C/c2cc(Br)ccc2O)C(=S)SC1(C)C (stereo not drawn)	0.27	i	i	i	i	-6.71*	.	.	.	.	i	i	TRPC4 spec 2=i;TRPC4 spec=-12.3%*;HEK293 MPD ctr 2-1=i;HEK293 MPD ctr-1=-212.0%*
COc1ccc2sc(N(CCN(C)C)C(=O)c3cc(Cl)sc3Cl)nc2c1	0.08	i	i	i	i	i	.	.	.	.	.	.
O=C1C(c2ccccc2)=[N+]([O-])c2ccccc21	0.19	i	i	i	i	i	.	.	.	.	.	.
Cc1cccc(C(=O)N2CCc3ccccc3C2)c1[N+](=O)[O-]	1.03	i	i	i	i	-5.31*	i	i	15.5%*	i	i	i
